Assay outcomes deposited in PubChem BioAssay by several laboratories.
PostGolgi yeast = growth inhibition of a yeast mutant, post-Golgi transport screen | 98,000 compounds, 0.9% hits | post-Golgi transport phenotypic cell assay | AID 739 | inhibition, % at 10 µM;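 note: yeast cells grown in 1536-well plates; yeast grown about 18 h at 30C before absorbance read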
Ecoli tolC = blocks growth of E. coli BW25113 tolC mutant | 65,000 compounds, 2.2% hits | OD615 | AID 573 | growth inhibition, % at 10 µM (by protocol);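 active = growth inhibition at or above a cutoff equal to the mean over every tested compound plus 3 SD, cut at about 60% in these data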;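 note: growth measured after 20 h incubation at 37 °C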
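Doses: one dose of 10 µM final / Material: E. coli BW25113 ΔtolC::kan, tolC deletion mutant strain / Buffer or medium: LB with kanamycin 50 µg/mL / Evaluation: percent growth inhibition / Detection: optical density read at 615 nm / Incubation: 37 °C, 20 h exposure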
E coli WT exp = blocks growth of wild type E. coli BW25113. OD600 absorbance. growth inhibition, % at 100 µM. 98,000 compounds, 0.15% hits. AID 710;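 active = growth inhibition above about 50% at one test dose, limit read from the data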;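 note: growth measured after 20 h incubation at 37 °C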
EphB4 antag = antagonists of human EphB4-ephrin-B2 interaction. P54760. EphB4 LBD / TNYL-RAW-Alexa532 peptide, fluorescence polarization. inhibition, % at 7 µM. 97,000 compounds, 0.15% hits. AID 720;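 active = inhibition above the screen-wide mean inhibition plus 3 SD, cut at about 15% in these data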;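 note: 0% = DMSO wells and 100% = excess unlabeled TNYL-RAW peptide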
PostGolgi ctrl = inhibits growth of the yeast control strain; efflux-deficient yeast background strain, growth absorbance A615, 16 h; inhibition, % at 10 µM; 98,000 compounds, 5% hits
Numbers without * were called inactive; x = no result shown. In the library only some 6% were active in any assay of this set; here they are far more common. Cut-off read from the data, not from the text of the source, unless noted: active = inhibition above about 30%; inactive = the rest.

SMILES | PostGolgi yeast | Ecoli tolC | E coli WT exp | EphB4 antag | PostGolgi ctrl
COc1ccc(CCn2c(C)c(C(C)=O)c3cc(OC(=O)c4ccco4)ccc32)cc1OC | 8 | x | 1 | 0 | 21
COc1ccc(N2CCN(CC(=O)Nc3nc4c(s3)CC(C)CC4)CC2)cc1 (centres undefined) | 0 | 100* | -12 | -4 | 8
N#Cc1c(NC(=O)c2ccc(Br)o2)n(-c2ccccc2)c2nc3ccccc3nc12 | x | 62* | x | x | x
O=C(O)c1cc(-c2ccc(Cl)cc2)n[nH]1 | 12 | -5 | -7 | x | -4
O=c1c2c(-c3ccco3)csc2nc(SCc2cn3cccnc3n2)n1-c1ccccc1 | -5 | 29 | -4 | -5 | 36*
CCCc1nc(N2CCOCC2)c(C#N)c2c1CCCC2 | -1 | 10 | 9 | -5 | 39*
Cc1ccc(Sc2cnn(-c3ccccc3)c(=O)c2Cl)cc1 | -5 | x | -7 | -4 | 24
Clc1cccc(-c2nnc(SCc3nc4ccccc4[nH]3)n2Cc2ccco2)c1 | -6 | 50 | 3 | 8 | -2
COc1ccc(C(=O)Nc2cc(C(F)(F)F)ccc2Cl)cc1OC | 3 | x | 4 | 4 | 9
C=CCNC(=O)c1c(N)n(-c2cccc(S(N)(=O)=O)c2)c2nc3ccccc3nc12 | 8 | 6 | -3 | -2 | -2
O=C(O)c1cccc(CN2C(=O)CSC2=O)c1 | -2 | -15 | -3 | -12 | 36*
Cn1c(=O)[nH]c(=O)c2c1nc(N1CCCCCC1)n2Cc1cccc2ccccc12 | -2 | -23 | -2 | 0 | -3
CCOC(=O)c1c(-c2cccs2)csc1NC(=O)CNCCN1CCOCC1 | 3 | x | 1 | 0 | 6
N#Cc1ccccc1Cn1c(=O)n(C2CCCC2)c(=O)c2ccccc21 | 5 | x | -10 | 4 | 30*
CC(C)(Oc1ccc(Cl)cc1)C(=O)NCc1ccncc1 | 8 | 2 | 1 | 5 | -11
COCc1cc(CN2CCCC2)c(O)c2ncccc12 | -1 | 10 | 34 | 4 | -2
c1ccc(N2CCN(c3nc4ccccc4n4cnnc34)CC2)cc1 | 6 | x | -10 | 0 | 23
Cc1noc(NS(=O)(=O)c2ccc(NC(=O)COc3ccc(Cl)cc3Cl)cc2)c1C | 8 | 63* | 5 | 1 | -4
CCOC(=O)/C(C(C)=O)=C1/OC(=O)c2ccccc21 | 11 | x | -11 | -3 | -2
Cc1ccc(-n2c(C)cc(C(=O)CSc3nncs3)c2C)cc1 | -4 | 39 | -19 | x | 48*
Cc1ccc(OCC(=O)N2CC3(C)CC2CC(C)(C)C3)cc1 (centres undefined) | x | x | x | 5 | x
Cc1cccc2cc(CN(Cc3nnnn3Cc3ccco3)C3CCCC3)c3nnnn3c12 | 17 | 28 | -13 | -7 | 43*
Cc1ccc(S(=O)(=O)N2CCN(C(=O)c3ccccc3)C2C(C)C)cc1 (centres undefined) | 1 | 7 | -9 | -5 | 31*
CCCC(=O)Nc1nc(C)c(-c2csc(Nc3ccc(Cl)cc3)n2)s1 | 23 | x | -9 | 1 | 56*
Cc1cc(C(=O)CSc2nncs2)c(C)n1-c1c(C)n(C)n(-c2ccccc2)c1=O | -6 | -5 | 3 | 8 | 36*
SMILES | PostGolgi yeast | Ecoli tolC | E coli WT exp | EphB4 antag | PostGolgi ctrl
Cc1cc(C)cc(NS(=O)(=O)c2ccc3oc(=O)ccc3c2)c1 | -17 | x | 1 | 11 | 12
COc1ccc2nc3c(cc2c1)c(NC(=O)c1cccs1)nn3CC(C)C | 10 | 78* | -15 | 5 | 37*
O=C(CN1C(=O)C2C3C=CC(C3)C2C1=O)NCc1ccccc1 (centres undefined) | 13 | x | 4 | 0 | 6
Cc1cccnc1Nc1nc(-c2ccccn2)cs1 | 101* | x | 20 | 1 | 52*
Cc1ccc(Cl)cc1N1CCN(C(=O)C2CCN(S(=O)(=O)c3c(C)nn(C)c3C)CC2)CC1 | 2 | 57 | -6 | -4 | 41*
CN(Cc1ccccc1)Cc1nc2c(c(=O)n(C)c(=O)n2C)n1Cc1ccc(Cl)cc1 | 1 | 51 | 1 | -2 | 31*
CC1=CC(C)(C)Nc2ccc(OC(=O)C(Cc3ccccc3)N3C(=O)c4ccccc4C3=O)cc21 (centres undefined) | 1 | x | -10 | 0 | 3
O=C(Nc1nc(-c2ccccc2)ns1)c1cccs1 | 13 | 64* | -4 | -6 | 28
COc1ccc(S(=O)(=O)N2CCN(c3cccc(C)c3C)CC2)cc1 | -10 | 38 | -15 | 0 | 35*
Clc1ccc(Cn2c(-c3cccnc3Cl)nc3ccccc32)cc1 | 7 | x | 0 | 1 | 18
O=C(CN1CCC(C(O)(c2ccccc2)c2ccccc2)CC1)Nc1ccccc1 | 15 | x | 8 | 0 | -3
